# According to ChEMBL document CHEMBL1649127, “In vivo and in vitro efficacy of amodiaquine monotherapy for treatment of infection by chloroquine-resistant Plasmodium vivax” (Antimicrob Agents Chemother, 2009):
# How the values were obtained:
# Plasmodium vivax [1] = experiment: Antimalarial activity against chloroquine-resistant Plasmodium vivax infected in human assessed as clearance of peripheral parasitemia at total dose of 30 mg/kg administered as three daily doses measured 48 hrs post dose; assay type: functional
# In short: (§1)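 Oral amodiaquine 30 mg base/kg total, given as three daily doses. For children, the tablet was crushed and given as a suspension in water. Primaquine […] for 14 days was withheld until day 28 if there was no G6PD deficiency.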
# Homo sapiens [2] = experiment: Toxicity in patient infected with chloroquine-resistant Plasmodium vivax assessed as occurrence of vomiting at total dose of 30 mg/kg administered as three daily doses measured […]; assay type: organism-based; design: dose 30 mg/kg; conditions: in vivo
# In short: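 Three daily oral doses of amodiaquine, 30 mg base/kg total, were given under observation for 60 min. Patients who vomited were withdrawn and retreated with oral quinine. Children received crushed tablet suspended in water.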
# Homo sapiens [3] = experiment: Toxicity in human infected with chloroquine-Resistant Plasmodium vivax assessed as occurrence of nausea at total dose of 30 mg/kg administered as three daily doses; assay type: organism-based; design: dose 30 mg/kg; conditions: in vivo; in short: as §1
# Homo sapiens [4] = experiment: Toxicity in patient infected with chloroquine-resistant Plasmodium vivax assessed as occurrence of anemia at total dose of 30 mg/kg administered as three daily doses measured 28 days post dose; conditions: in vivo, 672 h
# Plasmodium vivax [5] = experiment: Antimalarial activity against chloroquine-resistant Plasmodium vivax infected in human assessed as clearance of peripheral parasitemia at total dose of 30 mg/kg administered as three daily doses measured within 24 hrs post dose; assay type: functional; in short: as §1
# Plasmodium vivax [6] = experiment: Antimalarial activity against chloroquine-Resistant Plasmodium vivax infected in human assessed as parasite recurrence rate at total dose of 30 mg/kg administered as three daily doses measured on day 28 post dose; assay type: functional; in short: as §1
# Homo sapiens [7] = experiment: Toxicity in patient infected with chloroquine-resistant Plasmodium vivax assessed as occurrence of anemia at total dose of 30 mg/kg administered as three daily doses measured 7 days post dose; assay type: organism-based; design: dose 30 mg/kg; conditions: in vivo, 168 h
# In short: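 Patients received oral amodiaquine 30 mg base/kg split over three daily doses, with 60-min observation after each dose. Children were given crushed tablet in water. Anemia was defined as hemoglobin <10 g/dl. Primaquine was deferred to day 28.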
# Plasmodium vivax [8] = experiment: Antimalarial activity against chloroquine-resistant Plasmodium vivax by Giemsa staining; assay type: functional, organism-based
# In short: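 Ex vivo P. vivax isolates came from clinic outpatients with parasitemia >5,000 μl−1 and were tested with a modified WHO microtest. Incubation ran until the drug-free control reached ≥40% schizonts. Giemsa-stained thick smears from each well were read for schizonts per 200 asexual parasites and normalized to control. IC50 was derived by nonlinear regression.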
compound,measurement,setting,value
CCN(CC)Cc1cc(Nc2ccnc3cc(Cl)ccc23)ccc1O.Cl,Activity,Plasmodium vivax [1],91%
same,Activity,Homo sapiens [2],4.6%
same,Activity,Homo sapiens [3],4.5%
same,Activity,Homo sapiens [4],Non-toxic
same,Activity,Plasmodium vivax [5],52%
same,Activity,Plasmodium vivax [6],22.8%
same,Activity,Homo sapiens [7],30%
same,IC50,Plasmodium vivax [8],11.3 nM
C[C@H]1[C@H](OC(=O)CCC(=O)O)O[C@@H]2O[C@@]3(C)CC[C@H]4[C@H](C)CC[C@@H]1[C@@]24OO3 [ARTESUNATE],IC50,Plasmodium vivax [8],1.29 nM
CCN(CC)CCCC(C)Nc1ccnc2cc(Cl)ccc12 (stereo not drawn) [CHLOROQUINE],IC50,Plasmodium vivax [8],52.7 nM
CCCCN(CCCC)CC(O)c1cc(Cl)cc2c1-c1ccc(Cl)cc1/C2=C/c1ccc(Cl)cc1 (stereo not drawn) [LUMEFANTRINE],IC50,Plasmodium vivax [8],16 nM
OC(c1cc(C(F)(F)F)nc2c(C(F)(F)F)cccc12)C1CCCCN1 (stereo not drawn) [MEFLOQUINE],IC50,Plasmodium vivax [8],8.2 nM
Clc1ccc2c(N3CCN(CCCN4CCN(c5ccnc6cc(Cl)ccc56)CC4)CC3)ccnc2c1 [PIPERAQUINE],IC50,Plasmodium vivax [8],17.5 nM
